Laboratory results from ChEMBL document CHEMBL1148356, “Synthesis and biological evaluation of 3-heterocyclyl-7,8,9,10-tetrahydro-(7,10-ethano)-1,2,4-triazolo[3,4-a]phthalazines and analogues as subtype-selective inverse agonists for the GABA(A)alpha5 benzodiazepine binding site” (J Med Chem, 2004).

Biological target: T1, GABA-A receptor; alpha-5/beta-3/gamma-2 (Homo sapiens) (UniProt P18507+P28472+P31644)
Experiment: Percent maximum change in electrophysiological response in Xenopus oocytes expressing alpha-5-beta-3-gamma-2 GABA-A receptor
Type: functional, cell-based
Conditions: Oocyte
In short: (§1)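 Two-electrode voltage clamp on Xenopus oocytes injected with human GABA-A subunit cDNAs, 24-72 h expression, perfused with modified Barth's medium at pH 7.5, clamped between -40 and -70 mV. The GABA EC20 was titrated against a 3 mM GABA maximum. […] Result is % change of control current, mean ± SE of ≥4 oocytes.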

SMILES	Efficacy [%]
CCOC(=O)c1ncn2c1[C@@H]1CCCN1C(=O)c1cc(OC)ccc1-2	-21

Biological target: T2, GABA-A receptor; alpha-3/beta-3/gamma-2 (Homo sapiens) (UniProt P18507+P28472+P34903)
Experiment: Percent change in electrophysiological response in Xenopus oocytes expressing Alpha3-beta3-gamma2 GABA-A receptor
Type: functional, cell-based
Conditions: Oocyte
In short: as §1

SMILES	Efficacy [%]
Cc1cccc(COc2nn3c(-c4nc(C)no4)nnc3c3c2C2CCC3CC2)n1	-21
Cc1noc(-c2nnc3c4c(c(OCc5ccccc5Br)nn23)C2CCC4CC2)n1	12
Cc1cccc(COc2nn3c(-c4cnccn4)nnc3c3c2C2CCC3CC2)n1	19
CCOC(=O)c1ncn2c1[C@@H]1CCCN1C(=O)c1cc(OC)ccc1-2	-3

Biological target: T3, GABA-A receptor; alpha-2/beta-3/gamma-2 (Homo sapiens) (UniProt P18507+P28472+P47869)
Experiment: Percent maximum change in electrophysiological response in Xenopus oocytes expressing alpha-2-beta-3-gamma-2 GABA-A receptor
Type: functional, cell-based
Conditions: Oocyte
In short: as §1

SMILES	Efficacy [%]
CCOC(=O)c1ncn2c1[C@@H]1CCCN1C(=O)c1cc(OC)ccc1-2	-26

Biological target: T4, GABA-A receptor; alpha-5/beta-3/gamma-2 (Homo sapiens, UniProt P18507+P28472+P31644)
T4 sequence (P18507 whole entry): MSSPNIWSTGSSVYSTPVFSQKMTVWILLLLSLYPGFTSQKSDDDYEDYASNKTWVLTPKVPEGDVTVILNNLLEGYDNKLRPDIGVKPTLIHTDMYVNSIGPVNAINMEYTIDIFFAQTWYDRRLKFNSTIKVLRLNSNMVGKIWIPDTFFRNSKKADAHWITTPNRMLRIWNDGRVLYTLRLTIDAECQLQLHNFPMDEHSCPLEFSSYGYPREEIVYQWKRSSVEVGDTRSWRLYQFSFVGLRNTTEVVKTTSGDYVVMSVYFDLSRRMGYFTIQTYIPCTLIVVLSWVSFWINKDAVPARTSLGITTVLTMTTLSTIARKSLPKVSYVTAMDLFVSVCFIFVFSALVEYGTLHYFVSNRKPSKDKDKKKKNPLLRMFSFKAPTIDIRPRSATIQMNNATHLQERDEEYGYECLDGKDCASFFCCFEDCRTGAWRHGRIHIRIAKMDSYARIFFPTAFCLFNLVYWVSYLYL
T4 sequence (P28472 whole entry): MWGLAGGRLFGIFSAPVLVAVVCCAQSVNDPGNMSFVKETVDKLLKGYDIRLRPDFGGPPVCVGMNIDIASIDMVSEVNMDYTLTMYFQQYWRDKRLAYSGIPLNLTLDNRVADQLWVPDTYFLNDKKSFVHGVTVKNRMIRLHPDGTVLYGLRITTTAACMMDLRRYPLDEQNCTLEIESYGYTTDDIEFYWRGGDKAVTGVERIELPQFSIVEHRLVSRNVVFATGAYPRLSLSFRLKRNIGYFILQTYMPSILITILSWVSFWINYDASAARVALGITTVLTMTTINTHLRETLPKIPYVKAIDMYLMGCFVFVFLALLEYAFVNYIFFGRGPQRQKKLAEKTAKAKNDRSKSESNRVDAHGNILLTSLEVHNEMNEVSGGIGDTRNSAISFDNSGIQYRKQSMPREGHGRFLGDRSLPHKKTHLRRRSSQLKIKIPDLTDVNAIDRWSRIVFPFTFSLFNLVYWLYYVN
T4 sequence (P31644 whole entry): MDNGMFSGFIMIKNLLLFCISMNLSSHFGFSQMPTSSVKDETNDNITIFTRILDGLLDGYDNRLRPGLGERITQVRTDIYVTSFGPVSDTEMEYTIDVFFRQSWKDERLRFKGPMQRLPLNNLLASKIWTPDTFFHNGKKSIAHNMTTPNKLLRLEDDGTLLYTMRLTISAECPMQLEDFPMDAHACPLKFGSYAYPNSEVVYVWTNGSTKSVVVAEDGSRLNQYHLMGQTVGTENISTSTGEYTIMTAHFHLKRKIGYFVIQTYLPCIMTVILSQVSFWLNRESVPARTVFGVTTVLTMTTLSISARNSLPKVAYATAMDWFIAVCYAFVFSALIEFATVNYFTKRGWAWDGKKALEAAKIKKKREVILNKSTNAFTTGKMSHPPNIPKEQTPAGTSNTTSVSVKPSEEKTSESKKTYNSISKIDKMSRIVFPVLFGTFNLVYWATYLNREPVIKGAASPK
Experiment: Binding affinity towards human alpha-5-beta-3-gamma-2 GABA-A receptor using [3H]Ro-151788 expressed in L(tk-) cells
Type: cell-based
Conditions: not given

SMILES	Ki [nM]
Cc1cccc(COc2nn3c(-c4nc(C)no4)nnc3c3c2C2CCC3CC2)n1	1.4
Cc1noc(-c2nnc3c4c(c(OCc5ccccc5Br)nn23)C2CCC4CC2)n1	1
Cc1cccc(COc2nn3c(-c4cnccn4)nnc3c3c2C2CCC3CC2)n1	1.8

Biological target: T5, GABA-A receptor; alpha-1/beta-3/gamma-2 (Homo sapiens) (UniProt P14867+P18507+P28472)
Experiment: Percent change in electrophysiological response in Xenopus oocytes expressing Alpha1-beta3-gamma2 GABA-A receptor
Type: functional, cell-based
Conditions: Oocyte
In short: as §1

SMILES	Efficacy [%]
Cc1cccc(COc2nn3c(-c4nc(C)no4)nnc3c3c2C2CCC3CC2)n1	-15
Cc1noc(-c2nnc3c4c(c(OCc5ccccc5Br)nn23)C2CCC4CC2)n1	-12
Cc1cccc(COc2nn3c(-c4cnccn4)nnc3c3c2C2CCC3CC2)n1	12
CCOC(=O)c1ncn2c1[C@@H]1CCCN1C(=O)c1cc(OC)ccc1-2	-12

Biological target: T6, GABA-A receptor; alpha-2/beta-3/gamma-2 (Homo sapiens, UniProt P18507+P28472+P47869)
T6 sequence (P18507 whole entry): T4 sequence (P18507 whole entry)
T6 sequence (P28472 whole entry): T4 sequence (P28472 whole entry)
T6 sequence (P47869 whole entry): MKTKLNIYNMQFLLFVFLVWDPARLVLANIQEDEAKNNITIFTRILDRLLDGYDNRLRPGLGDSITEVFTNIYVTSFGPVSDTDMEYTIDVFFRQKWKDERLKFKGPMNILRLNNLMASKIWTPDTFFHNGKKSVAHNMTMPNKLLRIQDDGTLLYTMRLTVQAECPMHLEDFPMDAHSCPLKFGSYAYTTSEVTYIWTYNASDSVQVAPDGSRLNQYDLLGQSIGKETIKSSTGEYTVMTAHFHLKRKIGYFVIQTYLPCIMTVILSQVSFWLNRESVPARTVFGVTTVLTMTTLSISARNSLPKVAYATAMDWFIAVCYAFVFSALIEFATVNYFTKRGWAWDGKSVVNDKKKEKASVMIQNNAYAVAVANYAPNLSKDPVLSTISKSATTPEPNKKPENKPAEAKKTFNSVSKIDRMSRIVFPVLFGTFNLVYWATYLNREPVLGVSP
Experiment: Binding affinity towards human gamma-aminobutyric-acid A receptor alpha-2-beta-3-gamma-2 using [3H]Ro-151788 expressed in L(tk-) cells
Type: cell-based
Conditions: not given

SMILES	Ki [nM]
Cc1noc(-c2nnc3c4c(c(OCc5ccccc5Br)nn23)C2CCC4CC2)n1	16.5
Cc1cccc(COc2nn3c(-c4cnccn4)nnc3c3c2C2CCC3CC2)n1	28.4

Biological target: T3, GABA-A receptor; alpha-2/beta-3/gamma-2 (Homo sapiens)
Experiment: Percent change in electrophysiological response in Xenopus oocytes expressing Alpha2-beta3-gamma2 GABA-A receptor
Type: functional, cell-based
Conditions: Oocyte
In short: as §1

SMILES	Efficacy [%]
Cc1cccc(COc2nn3c(-c4nc(C)no4)nnc3c3c2C2CCC3CC2)n1	-10
Cc1noc(-c2nnc3c4c(c(OCc5ccccc5Br)nn23)C2CCC4CC2)n1	-18
Cc1cccc(COc2nn3c(-c4cnccn4)nnc3c3c2C2CCC3CC2)n1	8
CCOC(=O)c1ncn2c1[C@@H]1CCCN1C(=O)c1cc(OC)ccc1-2	-17

Biological target: T2, GABA-A receptor; alpha-3/beta-3/gamma-2 (Homo sapiens)
Experiment: Percent maximum change in electrophysiological response in Xenopus oocytes expressing alpha-3-beta-3-gamma-2 GABA-A receptor
Type: functional, cell-based
Conditions: Oocyte
In short: as §1

SMILES	Efficacy [%]
CCOC(=O)c1ncn2c1[C@@H]1CCCN1C(=O)c1cc(OC)ccc1-2	-11

Test system: not listed separately
Experiment: Oral bioavailability in rat
Type: ADME, organism-based
Conditions: in vivo
In short: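 Male SD rats with jugular cannulas were fasted overnight and dosed either by tail-vein IV bolus or orally (n = 3 per route). Serial jugular blood samples were taken up to 8 h. Plasma was frozen at −20 °C, protein-precipitated with acetonitrile containing internal standard, and quantified by LC-MS/MS.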

SMILES	bioavailability [%]
Cc1cccc(COc2nn3c(-c4nc(C)no4)nnc3c3c2C2CCC3CC2)n1	< 1

Biological target: T1, GABA-A receptor; alpha-5/beta-3/gamma-2 (Homo sapiens)
Experiment: Percent change in electrophysiological response in Xenopus oocytes expressing Alpha-5-beta-3-gamma-2 GABA-A receptor
Type: functional, cell-based
Conditions: Oocyte
In short: as §1

SMILES	Efficacy [%]
Cc1cccc(COc2nn3c(-c4nc(C)no4)nnc3c3c2C2CCC3CC2)n1	-35
Cc1noc(-c2nnc3c4c(c(OCc5ccccc5Br)nn23)C2CCC4CC2)n1	-42
Cc1cccc(COc2nn3c(-c4cnccn4)nnc3c3c2C2CCC3CC2)n1	-9
CCOC(=O)c1ncn2c1[C@@H]1CCCN1C(=O)c1cc(OC)ccc1-2	-12

Biological target: T5, GABA-A receptor; alpha-1/beta-3/gamma-2 (Homo sapiens)
Experiment: Percent maximum change in electrophysiological response in Xenopus oocytes expressing alpha-1-beta-3-gamma-2 GABA-A receptor
Type: functional, cell-based
Conditions: Oocyte
In short: as §1

SMILES	Efficacy [%]
CCOC(=O)c1ncn2c1[C@@H]1CCCN1C(=O)c1cc(OC)ccc1-2	-18

Biological target: T7, GABA-A receptor; alpha-1/beta-3/gamma-2 (Homo sapiens, UniProt P14867+P18507+P28472)
T7 sequence (P14867 whole entry): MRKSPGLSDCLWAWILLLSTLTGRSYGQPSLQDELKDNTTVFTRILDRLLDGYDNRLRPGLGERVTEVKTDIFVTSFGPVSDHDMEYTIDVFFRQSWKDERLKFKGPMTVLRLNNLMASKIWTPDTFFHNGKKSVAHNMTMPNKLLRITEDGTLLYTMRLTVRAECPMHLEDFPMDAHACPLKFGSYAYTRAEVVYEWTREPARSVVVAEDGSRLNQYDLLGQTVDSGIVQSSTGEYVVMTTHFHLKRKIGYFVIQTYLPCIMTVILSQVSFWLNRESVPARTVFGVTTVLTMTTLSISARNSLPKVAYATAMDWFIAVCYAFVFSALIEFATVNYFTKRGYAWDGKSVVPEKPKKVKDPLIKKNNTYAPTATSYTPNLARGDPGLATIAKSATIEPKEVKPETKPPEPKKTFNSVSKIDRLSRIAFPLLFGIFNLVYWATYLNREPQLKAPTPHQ
T7 sequence (P18507 whole entry): T4 sequence (P18507 whole entry)
T7 sequence (P28472 whole entry): T4 sequence (P28472 whole entry)
Experiment: Binding affinity towards human alpha-1-beta-3-gamma-2 GABA-A receptor using [3H]Ro-151788 expressed in L(tk-) cells
Type: cell-based
Conditions: not given

SMILES	Ki [nM]
Cc1cccc(COc2nn3c(-c4nc(C)no4)nnc3c3c2C2CCC3CC2)n1	75.7
Cc1noc(-c2nnc3c4c(c(OCc5ccccc5Br)nn23)C2CCC4CC2)n1	58.5
Cc1cccc(COc2nn3c(-c4cnccn4)nnc3c3c2C2CCC3CC2)n1	84

Biological target: T8, GABA-A receptor; alpha-3/beta-3/gamma-2 (Homo sapiens, UniProt P18507+P28472+P34903)
T8 sequence (P18507 whole entry): T4 sequence (P18507 whole entry)
T8 sequence (P28472 whole entry): T4 sequence (P28472 whole entry)
T8 sequence (P34903 whole entry): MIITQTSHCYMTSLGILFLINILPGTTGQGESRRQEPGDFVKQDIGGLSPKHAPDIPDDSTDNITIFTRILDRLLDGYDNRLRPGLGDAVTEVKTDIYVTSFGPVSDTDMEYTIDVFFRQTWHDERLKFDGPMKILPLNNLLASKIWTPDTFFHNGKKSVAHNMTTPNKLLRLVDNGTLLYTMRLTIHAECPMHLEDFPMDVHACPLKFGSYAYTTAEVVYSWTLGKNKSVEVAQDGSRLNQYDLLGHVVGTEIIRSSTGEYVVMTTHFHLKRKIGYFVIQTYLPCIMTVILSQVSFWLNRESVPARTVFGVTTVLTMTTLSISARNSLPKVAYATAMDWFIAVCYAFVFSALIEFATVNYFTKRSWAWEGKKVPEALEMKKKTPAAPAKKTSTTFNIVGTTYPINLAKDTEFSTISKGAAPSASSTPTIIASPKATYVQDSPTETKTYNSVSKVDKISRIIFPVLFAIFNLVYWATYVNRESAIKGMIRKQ
Experiment: Binding affinity towards human gamma-aminobutyric-acid A receptor alpha-3-beta-3-gamma-2 using [3H]Ro-151788 expressed in L(tk-) cells
Type: cell-based
Conditions: not given

SMILES	Ki [nM]
Cc1cccc(COc2nn3c(-c4nc(C)no4)nnc3c3c2C2CCC3CC2)n1	11
Cc1noc(-c2nnc3c4c(c(OCc5ccccc5Br)nn23)C2CCC4CC2)n1	6.2
Cc1cccc(COc2nn3c(-c4cnccn4)nnc3c3c2C2CCC3CC2)n1	10.6
